Measured values reported in ChEMBL document CHEMBL1275449, “Potent in vitro antifungal activities of naturally occurring acetylenic acids” (Antimicrob Agents Chemother, 2008).
The source made the active and inactive calls.

What was measured:
Format in all cases: functional, organism-based
[1] = system: Aspergillus fumigatus; assay: Antifungal activity against Aspergillus fumigatus ATCC 90906 at 168.9 uM after 48 hrs by CLSI method
[2] = system: Candida albicans; assay: Antifungal activity against Candida albicans ATCC 32354 at 168.9 uM after 48 hrs by CLSI method
Summary of the method: (§1)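 Candida inocula came from 24–72-h SD agar colonies suspended in saline. They were diluted by OD630 standard curve into RPMI 1640 (0.2% dextrose, 0.03% glutamine, 0.165 M MOPS, pH 7.0) to 1.5 × 10³ CFU/ml. Compounds were run as 11 twofold dilutions in 20% DMSO-saline, in duplicate, at 35°C for 48 h, with OD530 read before and after. Percent growth at the top concentration, IC50, MIC, and MFC (SD agar plating) were derived.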

[3] = system: Trichophyton mentagrophytes; assay: Antifungal activity against Trichophyton mentagrophytes ATCC MYA-4439 at 168.9 uM after 5 days by CLSI method
[4] = system: Candida albicans; assay: Antifungal activity against Fluconazole resistant Candida albicans isolate 1 at 168.9 uM after 48 hrs by CLSI method
Summary of the method: (§2)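 Candida in CLSI broth microdilution. Saline colony suspension set to 1.5 × 10³ CFU/ml (final) in MOPS-buffered RPMI 1640, pH 7.0. Test agent given as twofold serial dilutions in 20% DMSO-saline, duplicate wells. 35°C for 48 h. Growth read as OD530 before and after incubation. Percent inhibition scored at the highest test concentration.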

[5] = system: Pichia kudriavzevii; assay: Antifungal activity against Candida krusei ATCC 6258 at 168.9 uM after 48 hrs by CLSI method; summary of the method: as §1
[6] = system: Cryptococcus neoformans; assay: Antifungal activity against Cryptococcus neoformans ATCC 66031 at 168.9 uM after 72 hrs by CLSI method
Summary of the method: (§3)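 SD broth replaced RPMI because growth in RPMI was poor; other CLSI conditions were kept. Inoculum was 1.5 × 10³ CFU/ml from colonies on SD agar, checked by plating. Twofold serial dilutions (11 concentrations) in 20% DMSO-saline were tested in duplicate. OD530 was read before and after incubation at 35°C for 72 h. Percent growth gave IC50; the MIC is the lowest concentration with no detectable growth.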

[7] = system: Candida albicans; assay: Antifungal activity against Candida albicans ATCC 60193 at 168.9 uM after 48 hrs by CLSI method; summary of the method: as §1
[8] = system: Aspergillus fumigatus; assay: Antifungal activity against Aspergillus fumigatus ATCC 204305 at 168.9 uM after 48 hrs by CLSI method
[9] = system: Candida albicans; assay: Antifungal activity against Candida albicans ATCC 60193 at 9.4 uM after 48 hrs by CLSI method; summary of the method: as §2
[10] = system: Aspergillus niger; assay: Antifungal activity against Aspergillus niger ATCC 16404 at 9.4 uM after 48 hrs by CLSI method
Summary of the method: (§4)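 Aspergillus growth on 1–6-week potato dextrose slants scraped and Miracloth-filtered. Inoculum sized by OD630 curve to 2.7 × 10⁴ CFU/ml (final) in 5% Alamar blue-RPMI 1640 (MOPS, pH 7.0). Duplicate twofold dilutions from 20% DMSO-saline. 35°C for 48 h. Fluorescence 544/590 nm read before and after. Percent inhibition taken at the highest test concentration.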

[11] = system: Aspergillus fumigatus; assay: Antifungal activity against Aspergillus fumigatus ATCC 90906 at 9.4 uM after 48 hrs by CLSI method; summary of the method: as §4
[12] = system: Nakaseomyces glabratus; assay: Antifungal activity against Candida glabrata ATCC 90030 at 9.4 uM after 48 hrs by CLSI method; summary of the method: as §2
[13] = system: Candida albicans; assay: Antifungal activity against Fluconazole resistant Candida albicans isolate 1 at 198.1 uM after 48 hrs by CLSI method; summary of the method: as §2
[14] = system: Candida albicans; assay: Antifungal activity against Candida albicans ATCC 60193 at 198.1 uM after 48 hrs by CLSI method; summary of the method: as §1
[15] = system: Candida albicans; assay: Antifungal activity against Candida albicans ATCC 90028 at 198.1 uM after 48 hrs by CLSI method; summary of the method: as §1
[16] = system: Cryptococcus neoformans; assay: Antifungal activity against Cryptococcus neoformans ATCC 90113 at 198.1 uM after 72 hrs by CLSI method
[17] = system: Candida albicans; assay: Antifungal activity against Candida albicans ATCC 200955 at 198.1 uM after 48 hrs by CLSI method; summary of the method: as §1
[18] = system: Candida albicans; assay: Antifungal activity against Candida albicans ATCC 90028 at 187.7 uM after 48 hrs by CLSI method; summary of the method: as §1
[19] = system: Cryptococcus neoformans; assay: Antifungal activity against Cryptococcus neoformans ATCC 90113 at 187.7 uM after 72 hrs by CLSI method; summary of the method: as §3
[20] = system: Aspergillus flavus; assay: Antifungal activity against Aspergillus flavus ATCC 204304 at 187.7 uM after 48 hrs by CLSI method
[21] = system: Trichophyton rubrum; assay: Antifungal activity against Trichophyton rubrum ATCC MYA-4438 at 187.7 uM after 5 days by CLSI method
[22] = system: Pichia kudriavzevii; assay: Antifungal activity against Candida krusei ATCC 6258 at 187.7 uM after 48 hrs by CLSI method
Summary of the method: (§5)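 Yeast suspensions made from 3-5 colonies off 24-72 h SD agar plates in saline. They were diluted by OD630 standard curve in RPMI 1640 (0.2% dextrose, 0.03% glutamine, 0.165 M MOPS, pH 7.0) to 1.5 × 10³ CFU/ml. Twofold dilutions (11 concentrations, 20% DMSO-saline) run in duplicate. OD530 read before and after 35°C, 48 h. Line values are top test concentrations; no-growth endpoints give MIC/MFC.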

[23] = system: Candida albicans; assay: Antifungal activity against Fluconazole resistant Candida albicans isolate 17 at 187.7 uM after 48 hrs by CLSI method; summary of the method: as §2
[24] = system: Candida albicans; assay: Antifungal activity against Candida albicans ATCC 60193 at 187.7 uM after 48 hrs by CLSI method; summary of the method: as §1
[25] = system: Candida albicans; assay: Antifungal activity against Candida albicans ATCC 60193 at 169.8 uM after 48 hrs by CLSI method; summary of the method: as §1
[26] = system: Candida albicans; assay: Antifungal activity against Candida albicans ATCC 90028 at 169.8 uM after 48 hrs by CLSI method; summary of the method: as §1
[27] = system: Candida albicans; assay: Antifungal activity against Fluconazole resistant Candida albicans isolate 1 at 169.8 uM after 48 hrs by CLSI method; summary of the method: as §2
[28] = system: Aspergillus fumigatus; assay: Antifungal activity against Aspergillus fumigatus ATCC 204305 at 169.8 uM after 48 hrs by CLSI method
[29] = system: Aspergillus fumigatus; assay: Antifungal activity against Aspergillus fumigatus ATCC 90906 at 169.8 uM after 48 hrs by CLSI method
[30] = system: Candida albicans; assay: Antifungal activity against Candida albicans ATCC 200955 at 169.8 uM after 48 hrs by CLSI method; summary of the method: as §1
[31] = system: Cryptococcus neoformans; assay: Antifungal activity against Cryptococcus neoformans ATCC 66031 at 169.8 uM after 72 hrs by CLSI method; summary of the method: as §3
[32] = system: Candida parapsilosis; assay: Antifungal activity against Candida parapsilosis ATCC 22019 at 169.8 uM after 48 hrs by CLSI method; summary of the method: as §5

Measured: Activity

CCCCCC#CCC#CCC#CCC#CCCCC(=O)O
inactive: [1] | [2] | [3] | [4] | [5] | [6] | [7] | [8]

CC(=O)N1CCN(c2ccc(OCC3COC(Cn4ccnc4)(c4ccc(Cl)cc4Cl)O3)cc2)CC1 (configuration not stated) [KETOCONAZOLE]
inactive: [9] | [10] | [11] | [12]

CCCCCCCCCC#CCCCCC(=O)O
inactive: [13] | [14] | [15] | [16] | [17]

CCCCCCCCCCC#CCCCCC(=O)O
inactive: [18] | [19] | [20] | [21] | [22] | [23] | [24]

CCCCCCCCCCCCC#CCCCCC(=O)O [6-NONADECYNOIC ACID]
inactive: [25] | [26] | [27] | [28] | [29] | [30] | [31] | [32]
